Test results taken from ChEMBL document CHEMBL2157910, “Structure-activity relationship studies of 4-benzyl-1H-pyrazol-3-yl β-d-glucopyranoside derivatives as potent and selective sodium glucose co-transporter 1 (SGLT1) inhibitors with therapeutic activity on postprandial hyperglycemia” (Bioorg Med Chem, 2012).
pIC50: −log10 of the molar value. Values after ≈ are worked out from the molar mass of the structure shown. Active and inactive are the calls of the source. The rule behind the calls is not given here.

Assays:
[1] = molecular target: T1, Sodium/glucose cotransporter 2 (Homo sapiens, UniProt P31639); test: Inhibition of human SGLT2 expressed in COS7 cells assessed as reduction of [14C]-AMG uptake; type: cell-based, COS-7
T1 sequence (P31639 whole entry): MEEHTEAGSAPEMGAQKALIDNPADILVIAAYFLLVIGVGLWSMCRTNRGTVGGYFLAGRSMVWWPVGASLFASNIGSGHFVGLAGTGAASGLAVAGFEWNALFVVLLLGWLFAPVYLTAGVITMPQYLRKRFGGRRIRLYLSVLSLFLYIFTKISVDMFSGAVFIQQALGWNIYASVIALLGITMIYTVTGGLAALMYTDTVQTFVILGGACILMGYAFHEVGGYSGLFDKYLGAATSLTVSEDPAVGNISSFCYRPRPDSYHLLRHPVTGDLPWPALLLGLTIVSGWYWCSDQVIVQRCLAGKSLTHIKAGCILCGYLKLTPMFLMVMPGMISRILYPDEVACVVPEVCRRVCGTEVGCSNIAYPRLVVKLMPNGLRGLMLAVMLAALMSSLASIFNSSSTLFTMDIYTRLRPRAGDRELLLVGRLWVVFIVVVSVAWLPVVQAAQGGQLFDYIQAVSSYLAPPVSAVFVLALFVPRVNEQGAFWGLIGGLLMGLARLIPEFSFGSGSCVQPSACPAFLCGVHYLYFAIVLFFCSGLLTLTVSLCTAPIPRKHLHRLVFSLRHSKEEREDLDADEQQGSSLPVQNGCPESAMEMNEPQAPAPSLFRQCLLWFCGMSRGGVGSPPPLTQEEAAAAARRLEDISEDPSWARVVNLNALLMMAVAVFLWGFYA

Rattus norvegicus [2] = test: Toxicity in Wistar rat assessed as overnight urinary glucose excretion at 10 mg/kg, po; type: organism-based, Urine; set-up: dose 10 mg/kg, route oral; conditions: in vivo
Outline: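 Male Wistar rats (8 weeks) in metabolic cages, fasted 08:00 to next morning. At 16:00 they received 10 mg/kg orally in 0.5% CMC or vehicle, and urine was collected until 08:00. Urine glucose by glucose oxidase; n = 5; F-test then Student's t or Welch's test versus vehicle.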

[3] = molecular target: T2, Sodium/glucose cotransporter 1 (Rattus norvegicus, UniProt P53790); test: Inhibition of rat SGLT1 expressed in COS7 cells assessed as reduction of [14C]-AMG uptake; type: cell-based, COS-7
T2 sequence (P53790 whole entry): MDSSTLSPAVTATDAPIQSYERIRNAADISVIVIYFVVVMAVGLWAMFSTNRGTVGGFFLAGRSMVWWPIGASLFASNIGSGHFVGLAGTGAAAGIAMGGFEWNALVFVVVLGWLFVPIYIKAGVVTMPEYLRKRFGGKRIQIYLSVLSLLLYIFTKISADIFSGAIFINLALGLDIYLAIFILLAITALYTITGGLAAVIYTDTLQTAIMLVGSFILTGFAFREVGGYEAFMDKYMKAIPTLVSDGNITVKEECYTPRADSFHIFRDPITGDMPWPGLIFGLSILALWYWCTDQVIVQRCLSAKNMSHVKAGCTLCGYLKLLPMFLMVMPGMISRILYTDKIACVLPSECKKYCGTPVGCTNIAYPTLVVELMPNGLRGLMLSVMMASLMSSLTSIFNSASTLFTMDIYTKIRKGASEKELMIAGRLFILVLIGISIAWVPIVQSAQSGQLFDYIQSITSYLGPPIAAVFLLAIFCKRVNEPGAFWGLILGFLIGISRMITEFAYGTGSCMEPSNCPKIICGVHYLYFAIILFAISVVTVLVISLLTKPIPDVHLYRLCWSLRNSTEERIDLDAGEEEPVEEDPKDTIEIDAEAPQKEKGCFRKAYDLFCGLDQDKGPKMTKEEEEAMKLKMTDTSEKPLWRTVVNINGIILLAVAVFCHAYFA

[4] = molecular target: T3, Sodium/glucose cotransporter 2 (Rattus norvegicus, UniProt P53792); test: Inhibition of rat SGLT2 expressed in COS7 cells assessed as reduction of [14C]-AMG uptake; type: cell-based, COS-7
T3 sequence (P53792 whole entry): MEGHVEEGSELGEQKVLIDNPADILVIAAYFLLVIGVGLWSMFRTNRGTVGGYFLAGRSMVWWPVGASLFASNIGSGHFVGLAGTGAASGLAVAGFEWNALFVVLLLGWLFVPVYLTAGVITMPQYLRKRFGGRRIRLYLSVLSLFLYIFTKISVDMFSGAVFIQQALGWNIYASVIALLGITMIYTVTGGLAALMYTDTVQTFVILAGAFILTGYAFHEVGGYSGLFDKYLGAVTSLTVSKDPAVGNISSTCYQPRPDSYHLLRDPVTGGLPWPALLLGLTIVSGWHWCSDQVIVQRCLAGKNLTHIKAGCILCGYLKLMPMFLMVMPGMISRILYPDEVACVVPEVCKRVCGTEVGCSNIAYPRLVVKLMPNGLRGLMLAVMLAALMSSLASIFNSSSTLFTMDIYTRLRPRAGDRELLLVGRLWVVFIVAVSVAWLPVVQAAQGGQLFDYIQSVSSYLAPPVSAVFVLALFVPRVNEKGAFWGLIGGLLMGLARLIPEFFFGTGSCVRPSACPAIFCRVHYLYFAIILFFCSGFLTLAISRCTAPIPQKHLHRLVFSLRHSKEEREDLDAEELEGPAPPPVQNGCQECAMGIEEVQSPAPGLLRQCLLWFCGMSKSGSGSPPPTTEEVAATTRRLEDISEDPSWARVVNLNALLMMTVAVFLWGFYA

[5] = Metabolic stability of the compound in rat intestinal microsomes assessed as compound remaining at 50 uM after 30 mins; type: ADME, Intestine; conditions: for Stability: microsomes, 0.5 h, 50 µM
Outline: (§1)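 50 µM final compound incubated at 37 °C with 0.8 mg/mL rat intestinal microsomes, 1 mg/mL NADPH, 50 mM ammonium acetate (pH 5.0) and 10 mM MgCl2. Levels measured by LC–MS at 0, 30 and 60 min; reported as % remaining relative to 0 min.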

[6] = Metabolic stability of the compound in rat intestinal microsomes assessed as compound remaining at 50 uM after 60 mins; type: ADME, Intestine; conditions: for Stability: microsomes, 1 h, 50 µM; outline: as §1
[7] = Solubility of the compound in distilled water; type: physicochemical
Outline: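 Solubility measured in distilled water, with filtrate concentration quantified by HPLC.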

Rattus norvegicus [8] = test: Antihyperglycemic activity in po dosed Wistar rat streptozotocin-nicotinamide-induced diabetic model assessed as reduction of plasma glucose level after 1 hr by oral mixed carbohydrate tolerance test; type: functional, organism-based
Outline: (§2)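 Male Wistar rats (8 weeks) given nicotinamide 230 mg/kg i.p., then streptozotocin 85 mg/kg i.v. 15 min later; after 1 week, rats above 250 mg/dL plasma glucose at 1 h in a 2 g/kg glucose tolerance test were used. Overnight-fasted rats were dosed orally in 0.5% CMC, then immediately loaded with 2 g/kg starch/sucrose/lactose (6:3:1). Plasma glucose by glucose oxidase; n = 7; Dunnett's test versus vehicle.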

Rattus norvegicus [9] = test: Antihyperglycemic activity in Wistar rat streptozotocin-nicotinamide-induced diabetic model assessed as reduction of plasma glucose level at 1 mg/kg, po after 1 hr by oral mixed carbohydrate tolerance test; type: functional, organism-based; set-up: dose 1 mg/kg; outline: as §2
[10] = intestinal microsomes, read-out: Stability

Row | Structure (SMILES) | pIC50 [1] | also measured
1 | OC[C@H]1O[C@@H](Oc2n[nH]c(C3CC3)c2Cc2ccccc2OCc2ccccc2)[C@H](O)[C@@H](O)[C@@H]1O | 3.81 | –
2 | CCOC(=O)OC[C@H]1O[C@@H](Oc2ccccc2Cc2ccc(OC)cc2)[C@H](O)[C@@H](O)[C@@H]1O [SERGLIFLOZIN ETABONATE] | – | Activity (Rattus norvegicus [2]): 53.3 mg
3 | OC[C@H]1O[C@@H](Oc2n[nH]c(C(F)(F)F)c2Cc2ccc(OCc3ccccc3)cc2)[C@H](O)[C@@H](O)[C@@H]1O | 8.15 | –
4 | Cc1[nH]nc(O[C@@H]2O[C@H](CO)[C@@H](O)[C@H](O)[C@H]2O)c1Cc1ccccc1OCc1ccccc1 | 5.30 | –
5 | OC[C@H]1O[C@@H](Oc2n[nH]c(C(F)(F)F)c2Cc2ccccc2OCc2ccccc2)[C@H](O)[C@@H](O)[C@@H]1O | 4.85 | pIC50 [3]: 6.64; pIC50 [4]: 4.39; Stability [5]: Unstable; Stability [6]: Unstable
6 | OC[C@H]1O[C@@H](Oc2n[nH]c(C(F)(F)F)c2Cc2ccccc2)[C@H](O)[C@@H](O)[C@@H]1O | 6.47 | –
7 | Cc1cc(O)ccc1Cc1c(O[C@@H]2O[C@H](CO)[C@@H](O)[C@H](O)[C@H]2O)n[nH]c1C(C)C | – | Activity (Rattus norvegicus [8]): Dose-dependent effect
8 | OC[C@H]1O[C@@H](Oc2[nH]nc(C(F)(F)F)c2Cc2cccc(OCc3ccccc3)c2)[C@H](O)[C@@H](O)[C@@H]1O | 5.25 | –
9 | O=C(CCc1ccc(O)cc1)c1c(O)cc(O)cc1O[C@@H]1O[C@H](CO)[C@@H](O)[C@H](O)[C@H]1O [PHLORIZIN] | – | pIC50 [4]: 7.02; Stability [5]: Unstable; Stability [6]: Unstable; Activity (Rattus norvegicus [9]): inactive
10 | CCc1ccc(Cc2c(C(C)C)n[nH]c2O[C@@H]2O[C@H](CO)[C@@H](O)[C@H](O)[C@H]2O)cc1 | 7.17 | –
11 | CCc1[nH]nc(O[C@@H]2O[C@H](CO)[C@@H](O)[C@H](O)[C@H]2O)c1Cc1ccccc1OCc1ccccc1 | 4.86 | –
12 | CC(C)(C)c1[nH]nc(O[C@@H]2O[C@H](CO)[C@@H](O)[C@H](O)[C@H]2O)c1Cc1ccccc1OCc1ccccc1 | 4.19 | –
13 | OC[C@H]1O[C@@H](Oc2[nH]nc(C(F)(F)F)c2Cc2ccc(O)cc2)[C@H](O)[C@@H](O)[C@@H]1O | 6.81 | –
14 | Cc1cc(O)ccc1Cc1c(C(C)C)n[nH]c1O[C@@H]1O[C@H](CO)[C@@H](O)[C@H](O)[C@H]1O | 5.16 | pIC50 [3]: 6.74; pIC50 [4]: 5.36
15 | OC[C@H]1O[C@@H](Oc2[nH]nc(C(F)(F)F)c2Cc2cccc(O)c2)[C@H](O)[C@@H](O)[C@@H]1O | 5.55 | –

The next lines start with results.

Row | pIC50 [1] | Structure (SMILES) | also measured
16 | 4.73 | Cc1ccccc1Cc1c(C(C)C)n[nH]c1O[C@@H]1O[C@H](CO)[C@@H](O)[C@H](O)[C@H]1O | –
17 | 6.42 | COc1ccc(Cc2c(O[C@@H]3O[C@H](CO)[C@@H](O)[C@H](O)[C@H]3O)n[nH]c2C(C)C)cc1 | –
18 | 3.69 | COc1ccccc1Cc1c(O[C@@H]2O[C@H](CO)[C@@H](O)[C@H](O)[C@H]2O)n[nH]c1C(C)C | –
19 | 5.38 | CC(C)c1[nH]nc(O[C@@H]2O[C@H](CO)[C@@H](O)[C@H](O)[C@H]2O)c1Cc1ccc(F)cc1 | –
20 | 4.22 | CC(C)c1n[nH]c(O[C@@H]2O[C@H](CO)[C@@H](O)[C@H](O)[C@H]2O)c1Cc1ccccc1C(F)(F)F | –
21 | 5.22 | Cc1cccc(Cc2c(O[C@@H]3O[C@H](CO)[C@@H](O)[C@H](O)[C@H]3O)n[nH]c2C(C)C)c1 | –
22 | 6.64 | Cc1ccc(Cc2c(O[C@@H]3O[C@H](CO)[C@@H](O)[C@H](O)[C@H]3O)n[nH]c2C(C)C)cc1 | –
23 | 5.86 | CC(C)c1n[nH]c(O[C@@H]2O[C@H](CO)[C@@H](O)[C@H](O)[C@H]2O)c1Cc1ccccc1F | –
24 | 4.18 | CC(C)c1[nH]nc(O[C@@H]2O[C@H](CO)[C@@H](O)[C@H](O)[C@H]2O)c1Cc1ccccc1C#N | –
25 | 4.88 | CC(C)c1[nH]nc(O[C@@H]2O[C@H](CO)[C@@H](O)[C@H](O)[C@H]2O)c1Cc1cccc(O)c1 | –
26 | 6.55 | CC(C)c1[nH]nc(O[C@@H]2O[C@H](CO)[C@@H](O)[C@H](O)[C@H]2O)c1Cc1ccc(O)cc1 | –
27 | 4.83 | OC[C@H]1O[C@@H](Oc2n[nH]c(C(F)(F)F)c2Cc2ccccc2O)[C@H](O)[C@@H](O)[C@@H]1O | –
28 | 5.69 | CC(C)c1[nH]nc(O[C@@H]2O[C@H](CO)[C@@H](O)[C@H](O)[C@H]2O)c1Cc1ccccc1 | solubility [7]: 19000 µg/mL (≈ 50.2 mM)
29 | 4.13 | CC(C)c1[nH]nc(O[C@@H]2O[C@H](CO)[C@@H](O)[C@H](O)[C@H]2O)c1Cc1ccccc1OCc1ccccc1 | pIC50 [3]: 6.51; pIC50 [4]: 4.00; remaining at 0.5 h, 50 µM [5, 10]: 71%; remaining at 1 h, 50 µM [6, 10]: 51%; solubility [7]: 240 µg/mL (≈ 0.495 mM); Activity (Rattus norvegicus [2]): 0.4 mg
30 | 5.45 | CC(C)c1[nH]nc(O[C@@H]2O[C@H](CO)[C@@H](O)[C@H](O)[C@H]2O)c1Cc1ccc(C#N)cc1 | –
31 | 4.12 | CC(C)c1[nH]nc(O[C@@H]2O[C@H](CO)[C@@H](O)[C@H](O)[C@H]2O)c1Cc1ccccc1O | –
32 | 4.85 | CCc1ccccc1Cc1c(O[C@@H]2O[C@H](CO)[C@@H](O)[C@H](O)[C@H]2O)n[nH]c1C(C)C | –
